Data: ChEMBL document CHEMBL4814017, “Discovery and optimization of novel 3-benzyl-N-phenyl-1H-pyrazole-5-carboxamides as bifunctional antidiabetic agents stimulating both insulin secretion and glucose uptake” (Eur J Med Chem, 2021)
Active and inactive are the calls of the source. The calls are words filed in the database; no cut-off is given here.

Key:
[1] = Cytotoxicity against rat INS1 cells assessed as cell viability at 10 uM incubated for 24 hrs by MTT assay relative to untreated control; assay type: cell-based; details: read-out: Activity
[2] = Induction of insulin secretion in rat INS-1 cells assessed as glucose stimulation index at 10 uM followed by stimulated with 16.7 mM glucose measured after 1 hrs by ELISA relative to basal insulin level; assay type: functional, INS1
Summary of the method: (§1)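 Rat insulinoma INS-1 cells grown in RPMI 1640 with 11 mM glucose, 10% FBS, HEPES, pyruvate and 2-mercaptoethanol. After 24 h seeding, cells washed in KRB pH 7.4 with 3.3 mM glucose, starved 2 h, given compound for 30 min, then 3.3 mM (basal) or 16.7 mM glucose for 1 h. Insulin measured by rat insulin ELISA at 450 nm. GSI = stimulated/basal insulin. Triplicate, mean ± SD. Gliclazide control.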

[3] = Induction of insulin secretion in rat INS-1 cells assessed as glucose stimulation index at 5 uM followed by stimulated with 16.7 mM glucose measured after 1 hrs by ELISA relative to basal insulin level; assay type: functional, INS1; summary of the method: as §1
C2C12 [4] = assay: Downregulation of MG53 level in mouse C2C12 cells after 16 hrs by Western blot analysis; assay type: functional, cell-based; details: dose microM <=50, time 16.0 hrs
Summary of the method: (§2)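 C2C12 myoblasts grown in DMEM to 90% confluence and differentiated 4 days in DMEM with 2% horse serum. Myotubes then held 16 h in DMEM with 2% BSA and 10% FBS with 0, 5, 10, 20 or 50 µM compound. Western blot for MG53, IRS-1, p-PI3K, PI3K, p-Akt, Akt and GAPDH.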

3T3-L1 = assay: Cytotoxicity against mouse 3T3-L1 cells assessed as reduction in cell viability incubated for 24 hrs by MTT assay; assay type: cell-based; details: 3t3-l1, 24 h
C2C12 [5] = assay: Activation of PI3K/Akt signalling pathway in mouse C2C12 cells assessed as increase in p-Akt expression upto 50 uM incubated for 16 hrs by Western blot analysis; assay type: cell-based; details: filed as activator, dose microM <=50, time 16.0 hrs; summary of the method: as §2
INS1 [6] = assay: Activation of PI3K/Akt signalling pathway in rat INS1 cells assessed as increase in p-IRS2 expression at 2.5 to 10 uM after 24 hrs by Western blot analysis; assay type: cell-based; details: filed as activator, dose 2.5-10 µM
Summary of the method: (§3)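 INS-1 cells seeded in 6-well plates, grown 24 h, then treated 24 h with 0, 2.5, 5 or 10 µM; vehicle control 0.5% DMSO. Lysed in RIPA with 1 mM PMSF at 4 °C, protein by BCA. Blots probed for p-IRS-2 (Ser731), IRS-2, p-PI3K, PI3K, p-Akt (Ser473), Akt, PPAR-γ, PDX-1 and GAPDH, HRP anti-rabbit secondary, ECL detection, densitometry. Triplicate, n = 3, SD.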

C2C12 [7] = assay: Induction of glucose uptake in mouse C2C12 cells incubated for 16 hrs in absence of insulin by 2-NBDG uptake assay; assay type: functional, cell-based; details: dose microM <=50, time 16.0 hrs
Summary of the method: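 Differentiated C2C12 myotubes (4 days, DMEM with 2% horse serum) held 16 h in DMEM with 2% BSA and 10% FBS, with or without compound and without insulin, after which basal glucose uptake was measured.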

C2C12 [8] = assay: Activation of PI3K/Akt signalling pathway in mouse C2C12 cells assessed as increase in p-PI3K expression upto 50 uM incubated for 16 hrs by Western blot analysis; assay type: cell-based; details: filed as activator, dose microM <=50, time 16.0 hrs; summary of the method: as §2
INS1 [9] = assay: Activation of PI3K/Akt signalling pathway in rat INS1 cells assessed as increase in p-PI3K expression at 2.5 to 10 uM after 24 hrs by Western blot analysis; assay type: cell-based; details: filed as activator, dose 2.5-10 µM; summary of the method: as §3
INS1 [10] = assay: Induction of PPARgamma expression in rat INS1 cells at 2.5 to 10 uM after 24 hrs by Western blot analysis; assay type: functional, cell-based; details: dose 2.5-10 µM; summary of the method: as §3
INS1 [11] = assay: Induction of PDX-1 expression in rat INS-1 cells at 2.5 to 10 uM after 24 hrs by Western blot analysis; assay type: functional, cell-based; details: dose 2.5-10 µM; summary of the method: as §3
C2C12 [12] = assay: Upregulation of IRS-1 level in mouse C2C12 cells upto 50 uM after 16 hrs by Western blot analysis; assay type: functional, cell-based; details: dose microM <=50, time 16.0 hrs; summary of the method: as §2
[13] = Cytotoxicity against human LX2 cells assessed as reduction in cell viability incubated for 24 hrs by MTT assay; assay type: cell-based; details: lx-2, 24 h
INS1 [14] = assay: Activation of PI3K/Akt signalling pathway in rat INS1 cells assessed as increase in p-Akt expression at 2.5 to 10 uM after 24 hrs by Western blot analysis; assay type: cell-based; details: filed as activator, dose 2.5-10 µM; summary of the method: as §3

Structure (SMILES)	viability at 24 h, 10 µM [1] [%]	Activity_index [2]	Activity_index [3]	further results
O=C(Nc1ccccc1)c1cc(Cc2ccc(Cl)cc2)n[nH]1	109	5.24		
COc1ccccc1NC(=O)c1cc(Cc2ccc(Cl)cc2)n[nH]1	98.1		1.56	
COc1ccc(Cc2cc(C(=O)Nc3ccc(F)cc3)[nH]n2)cc1	105	2.49		
O=C(Nc1ccc2c(c1)OCO2)c1cc(Cc2ccc(Cl)cc2)n[nH]1	101		1.29	
COc1ccc(Cc2cc(C(=O)Nc3ccccc3)[nH]n2)cc1	105	4.4		
COC(=O)c1ccc(NC(=O)c2cc(Cc3ccc(F)cc3)n[nH]2)cc1	102	1.42		
COc1ccc(NC(=O)c2cc(Cc3ccc(Cl)cc3)nn2C)c(OC)c1	96.2		1.37	
CC(C)(C)c1ccc(NC(=O)c2cc(Cc3ccc(F)cc3)n[nH]2)cc1	98.6	1.96		
COC(=O)c1ccc(NC(=O)c2cc(Cc3ccc(OC)cc3)n[nH]2)cc1	99.2	1.85		
COc1cccc(NC(=O)c2cc(Cc3ccc(F)cc3)n[nH]2)c1	101		7.49	
COc1ccc(Cc2cc(C(=O)Nc3ccc(C(C)(C)C)cc3)[nH]n2)cc1	99.4	1.64		
COc1ccc(NC(=O)c2cc(Cc3ccccc3Cl)n[nH]2)c(OC)c1	102		2.43	
COc1ccc(OC)c(NC(=O)c2cc(Cc3ccc(F)cc3)n[nH]2)c1	104		1.52	
Cc1ccc(S(=O)(=O)NC(=O)NN2CC3CCCC3C2)cc1 (stereo not drawn) [GLICLAZIDE]	98.7	5.86	4.22	
COc1cccc(NC(=O)c2cc(Cc3ccc(Cl)cc3)n[nH]2)c1OC	98.8		1.85	
COc1ccc(Cc2cc(C(=O)Nc3ccc(C(F)(F)F)cc3)[nH]n2)cc1	98.4	2.07		
COc1cccc(NC(=O)c2cc(Cc3ccc(Cl)cc3)n[nH]2)c1	96.5		1.54	
COc1ccc(Cc2cc(C(=O)Nc3cc(OC)ccc3OC)[nH]n2)cc1	100		2.35	
COc1ccc(Cc2cc(C(=O)Nc3ccc(OC)cc3OC)[nH]n2)cc1	101		1.58	
COc1ccc(Cc2cc(C(=O)Nc3cccc(OC)c3)[nH]n2)cc1	102		1.55	
O=C(Nc1ccc(F)cc1)c1cc(Cc2ccc(F)cc2)n[nH]1	100	1.86		

Structure (SMILES)	viability at 24 h, 10 µM [1] [%]	Activity_index [2]	Activity_index [3]	further results
COc1ccccc1NC(=O)c1cc(Cc2ccc(F)cc2)n[nH]1	104		3.67	
COc1ccc(NC(=O)c2cc(Cc3ccc(F)cc3)n[nH]2)cc1	95.6	2.03		
COc1ccc(Cc2cc(C(=O)Nc3cccc(OC)c3OC)[nH]n2)cc1	98.9		1.13	
O=C(Nc1ccccc1)c1cc(Cc2ccc(F)cc2)n[nH]1	100	2		
COc1ccc(NC(=O)c2cc(Cc3ccc(Cl)cc3)n[nH]2)c(OC)c1	96.3		14.9	inhibition (C2C12 [4]): Dose-Dependent Effect; Activity (3T3-L1): Non-Toxic; Activity (C2C12 [5]): Active; Activity (INS1 [6]): Dose-Dependent Effect; Activity (C2C12 [7]): Dose-Dependent Effect; Activity (C2C12 [8]): Active; Activity (INS1 [9]): Dose-Dependent Effect; Activity (INS1 [10]): Active; Activity (INS1 [11]): Active; Activity (C2C12 [12]): Active; Activity [13]: Non-Toxic; Activity (INS1 [14]): Dose-Dependent Effect
COc1ccc(NC(=O)c2cc(Cc3cccc(Cl)c3)n[nH]2)c(OC)c1	97.7		1.29	
O=C(Nc1ccc2c(c1)OCO2)c1cc(Cc2ccc(F)cc2)n[nH]1	97.6		1.25	
O=C(Nc1ccc(C(F)(F)F)cc1)c1cc(Cc2ccc(F)cc2)n[nH]1	92.8	2.02		
COc1cccc(NC(=O)c2cc(Cc3ccc(F)cc3)n[nH]2)c1OC	102		1.16	
CC(C)(C)c1ccc(NC(=O)c2cc(Cc3ccc(Cl)cc3)n[nH]2)cc1	97.5	4.89		
COC(=O)c1ccc(NC(=O)c2cc(Cc3ccc(Cl)cc3)n[nH]2)cc1	101	1.48		
COc1ccc(NC(=O)c2cc(Cc3ccc(F)cc3)n[nH]2)c(OC)c1	99.9		1.93	
COc1ccc(Cc2cc(C(=O)Nc3ccc4c(c3)OCO4)[nH]n2)cc1	102		1.13	
O=C(Nc1ccc(F)cc1)c1cc(Cc2ccc(Cl)cc2)n[nH]1	94.9	6.73		
COc1ccc(OC)c(NC(=O)c2cc(Cc3ccc(Cl)cc3)n[nH]2)c1	97.9		3.25	
COc1ccc(N(C)C(=O)c2cc(Cc3ccc(Cl)cc3)n[nH]2)c(OC)c1	93.3		1.33	
O=C(Nc1ccc(C(F)(F)F)cc1)c1cc(Cc2ccc(Cl)cc2)n[nH]1	102	1.69		
COc1ccc(NC(=O)c2cc(C(=O)c3ccc(Cl)cc3)n[nH]2)c(OC)c1	100		1.49	
COc1ccc(Cc2cc(C(=O)Nc3ccccc3OC)[nH]n2)cc1	101		1.66	
COc1ccc(NC(=O)c2cc(Cc3ccc(Cl)cc3)n[nH]2)cc1	101	7.59	2.6	
COc1ccc(Cc2cc(C(=O)Nc3ccc(OC)cc3)[nH]n2)cc1	105	1.66		
